In experiment [1] the target is T1, Excitatory amino acid transporter 3 (Homo sapiens) (UniProt P43005).
T1 sequence (whole entry): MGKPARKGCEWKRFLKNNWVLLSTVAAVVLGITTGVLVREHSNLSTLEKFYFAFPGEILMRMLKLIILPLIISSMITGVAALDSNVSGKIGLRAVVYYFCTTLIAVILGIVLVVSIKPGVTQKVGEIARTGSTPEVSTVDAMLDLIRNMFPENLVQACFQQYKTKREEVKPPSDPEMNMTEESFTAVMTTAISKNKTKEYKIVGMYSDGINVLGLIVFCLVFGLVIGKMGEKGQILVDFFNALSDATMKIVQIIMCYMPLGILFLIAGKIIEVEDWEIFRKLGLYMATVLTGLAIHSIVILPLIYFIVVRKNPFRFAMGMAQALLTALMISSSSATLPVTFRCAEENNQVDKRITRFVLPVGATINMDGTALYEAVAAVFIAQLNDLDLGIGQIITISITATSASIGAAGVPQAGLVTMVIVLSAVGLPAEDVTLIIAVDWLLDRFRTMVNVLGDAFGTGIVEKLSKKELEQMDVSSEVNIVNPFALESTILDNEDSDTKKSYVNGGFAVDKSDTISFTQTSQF
As to the kind of experiment: Residual [3H]D-aspartate uptake at human EAAT3 expressed in mouse C17.2 cells at 100 uM relative to control.

Experiment [2] deals with T2, Excitatory amino acid transporter 3 (Homo sapiens, UniProt P43005).
T2 sequence (P43005 whole entry): T1 sequence (whole entry)
As to the kind of experiment: Displacement of [3H]D-aspartate from human EAAT3 expressed in mouse C17.2 cells. The experiment is classed as cell-based. The gist of the method:
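C17.2 neuroprogenitor cells (passages 10–20) seeded at 5 × 10^4/well, transiently transfected with human EAAT3 plasmid 24 h after plating, assayed 24 h later. Cells preincubated 5 min at 37°C in HEPES-buffered saline, pH 7.4, then given 1 µM 3H-D-aspartate with varying inhibitor concentrations. Rinsed with ice-cold buffer after uptake and read by scintillation counting. Corrected for 4°C background. IC50 from a one-site fit, ±SEM.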

For experiment [3], the species on record is Homo sapiens. As to the kind of experiment: Selectivity for human EAAT3 over human EAAT1 expressed in mouse C17.2 cells. It is filed as cell-based.
The species named for experiment [4] is Homo sapiens. As to the kind of experiment: Selectivity for human EAAT3 over human EAAT2 expressed in mouse C17.2 cells. The experiment is classed as cell-based.

Take `N[C@H](C(=O)O)C(Cc1c(Cl)cccc1Cl)C(=O)O` (stereo not given in full): in experiment [1], the residual activity was found to be 86%.

`N[C@H](C(=O)O)C(Cc1cccc(Br)c1)C(=O)O` (mixture of isomers): the residual activity in experiment [1] is 8%. For `N[C@H](C(=O)O)[C@@H](Cc1cccc(F)c1)C(=O)O`, the IC50 in experiment [2] is 21.1 µM. In experiment [1], `N[C@H](C(=O)O)C(Cc1ccccc1)C(=O)O` (stereo not given in full) yielded a residual activity of 4%. On the same count and under the same terms, the figure for `N[C@H](C(=O)O)C(Cc1cccc([N+](=O)[O-])c1)C(=O)O` (mixture of isomers) is 29%.

`N[C@H](C(=O)O)[C@H](Cc1ccccc1)C(=O)O`: the residual activity in experiment [1] was 1%. Besides, the fold change (FC) in the experiment listed under Homo sapiens [3] and in the experiment filed under Homo sapiens [4] was 10 in each case. `N[C@H](C(=O)O)C(Cc1ccc2ccccc2c1)C(=O)O` (stereo not given in full) registered a residual activity in experiment [1] of 68%.

As to `Cc1cccc(CC(C(=O)O)[C@H](N)C(=O)O)c1` (mixture of isomers), the residual activity in experiment [1] came out at 33%. `Cc1cc(C)cc(CC(C(=O)O)[C@H](N)C(=O)O)c1` (mixture of isomers) registered a residual activity in experiment [1] of 36%. In the case of `N[C@H](C(=O)O)C(Cc1ccc([N+](=O)[O-])cc1)C(=O)O` (stereo not given in full), the residual activity in experiment [1] is 65%. `N[C@H](C(=O)O)[C@H](Cc1cccc(F)c1)C(=O)O`: the 50% inhibitory concentration (IC50) in experiment [2] worked out at 2.46 µM. Compound `N[C@H](C(=O)O)C(Cc1cccc(F)c1)C(=O)O` (stereo not given in full) gave a residual activity in experiment [1] of 0%. On to `N[C@H](C(=O)O)C(Cc1ccc(F)cc1)C(=O)O` (mixture of isomers), for which the residual activity in experiment [1] was 7%.

Source of the values: ChEMBL document CHEMBL1155940, “Synthesis and preliminary pharmacological evaluation of novel derivatives of L-beta-threo-benzylaspartate as inhibitors of the neuronal glutamate transporter EAAT3” (Bioorg Med Chem, 2008).
